From ChEMBL document CHEMBL1140848, “Redox-active dinitrodiphenylthioethers against Leishmania: synthesis, structure-activity relationships and mechanism of action studies” (Bioorg Med Chem, 2009)
The source made the active and inactive calls. No cut-off for these calls is given here.

Experiments:
Leishmania donovani [1] = assay: Antileishmanial activity against Leishmania donovani MHOM/SD/62/1S-CL2D axenic amastigotes after 3 days by tetrazolium dye based colorimetric assay; format: functional, organism-based; details: 72 h
Summary of the method: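 Axenic amastigotes adapted from promastigotes and kept in amastigote medium at 37 °C. 6 × 10^4 cells per well, 2-fold compound dilutions, 3 days at 37 °C in 5% CO2. Growth read as tetrazolium (CellTiter) absorbance at 490 nm several hours after dye addition. IC50 from a four-parameter dose-response fit. Three or more separate experiments.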

Leishmania amazonensis = assay: Antileishmanial activity against beta-lactamase transfected Leishmania amazonensis in CD1 mouse macrophages assessed as infected macrophages after 72 hrs; format: functional, organism-based
Summary of the method: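 Starch-elicited peritoneal macrophages from CD-1 mice were plated at 1 × 10^6 cells/ml and adhered overnight. They were infected overnight at 34 °C with β-lactamase-expressing L. amazonensis (5 × 10^6 cells/ml) and washed. Twofold compound dilutions were applied for 72 h at 34 °C. Cells were lysed in 0.1% Triton X-100 with 100 µM nitrocefin for 4 h at 37 °C and read at A490. IC50 by four-parameter fit.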

[2] = Cytotoxicity against CD1 mouse macrophages at 6.3 uM after 72 hrs; format: cell-based; details: macrophage
Vero = assay: Cytotoxicity against african green monkey Vero cells after 3 days by tetrazolium dye based colorimetric assay; format: cell-based; details: Chlorocebus sabaeus, 72 h
Summary of the method: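 Vero cells were grown in alpha-MEM with 10% HI-FBS. 1 × 10^3 cells per well received 2-fold compound dilutions for 3 days at 37 °C, 5% CO2. Growth was read as tetrazolium (CellTiter) absorbance at 490 nm. IC50 by four-parameter dose-response fit.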

Leishmania donovani [3] = assay: Antiparasitic activity against Leishmania donovani promastigotes assessed as reduction of membrane potential by rhodamine 123 assay; format: functional; design: scale not given: the % may be the effect or the level left
Summary of the method: (§1)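 Promastigotes at 1 × 10^6 cells/ml were exposed to compounds in 1% DMSO for 24 h, at 10 µM and above. FCCP 100 µM for 2 h served as positive control. Cells were then stained with 1 µM rhodamine 123 for 1 h and read by flow cytometry. Results are % fluorescence reduction against vehicle controls. Three experiments, SEM.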

[4] = Cytotoxicity against CD1 mouse macrophages at 13 uM after 72 hrs; format: cell-based; details: macrophage
Leishmania donovani [5] = assay: Antileishmanial activity against Leishmania donovani promastigotes assessed as induction of ROS production in by flow cytometric detection at 10 uM after 24 hrs; format: functional, organism-based
Summary of the method: (§2)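 Log-phase promastigotes were loaded with 10 µg/ml CM-H2DCFDA in FBS-free medium for 60 min at 25 °C. They were then resuspended at 1 × 10^6 cells/ml and exposed to compounds in 1% DMSO for 24 h. Fluorescence was read by flow cytometry on 10,000 cells and normalized to vehicle controls (=1.0). H2O2 250 µM served as positive control. Three experiments, SEM.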

Leishmania donovani [6] = assay: Antileishmanial activity against Leishmania donovani promastigotes assessed as induction of ROS production in by flow cytometric detection at 100 uM after 24 hrs; format: functional, organism-based; summary of the method: as §2
Leishmania donovani [7] = assay: Antiparasitic activity against Leishmania donovani promastigotes assessed as reduction of membrane potential 10 uM by rhodamine 123 assay; format: functional; design: scale not given: the % may be the effect or the level left; summary of the method: as §1
[8] = Cytotoxicity against CD1 mouse macrophages assessed as infected macrophages at 3.1 uM after 72 hrs; format: cell-based; details: macrophage
Leishmania donovani [9] = assay: Antileishmanial activity against Leishmania donovani promastigotes assessed as induction of ROS production in by flow cytometric detection at 0.1 uM after 24 hrs; format: functional, organism-based; summary of the method: as §2
Leishmania donovani [10] = assay: Antileishmanial activity against Leishmania donovani promastigotes assessed as induction of ROS production in by flow cytometric detection at 1 uM after 24 hrs; format: functional, organism-based; summary of the method: as §2
Leishmania donovani [11] = assay: Reduction of parasitemia in Leishmania donovani LV82 promastigotes infected BALB/c mouse at 50 mg/kg/day, ip for 5 days relative to control; format: functional; design: scale not given: the % may be the effect or the level left; details: route intraperitoneal
[12] = Lipophilicity, log P of the compound; format: physicochemical; details: octanol/water
Summary of the method: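 clogP was calculated with the ChemAxon/Marvin program.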

Leishmania donovani [13] = assay: Reduction of parasitemia in Leishmania donovani LV82 promastigotes infected BALB/c mouse at 25 mg/kg/day, ip for 5 days relative to control; format: functional; design: scale not given: the % may be the effect or the level left; details: route intraperitoneal
Summary of the method: (§3)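 Infected BALB/c mice were dosed i.p. once daily for 5 days, starting 7 days post-infection. Vehicles were 10% DMSO/70% cremophor-ethanol (3:1)/20% PBS, or PBS for miltefosine. On day 14, Giemsa-stained liver smears were scored as amastigotes per 1000 liver cells × liver weight (mg) and compared with vehicle controls. 4–5 mice per group, SD.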

Leishmania donovani [14] = assay: Reduction of parasitemia in Leishmania donovani infected BALB/c mouse at 3 mg/kg/day, ip for 5 days relative to control; format: functional; design: scale not given: the % may be the effect or the level left; details: route intraperitoneal; summary of the method: as §3

Row | Compound | IC50 (Leishmania donovani [1]) [µM] | IC50 (Leishmania amazonensis) [µM] | IC50 (Vero) [µM] | other results
1 | Cc1cccc(Sc2c([N+](=O)[O-])cc(C(F)(F)F)cc2[N+](=O)[O-])c1 | 1.6 | 2.4 | 7.3 | Activity [2]: Toxic
2 | Cc1cc(Sc2c([N+](=O)[O-])cccc2[N+](=O)[O-])c(Cl)cc1Cl | 23 |  |  | Activity (Leishmania donovani [3]): < 20%
3 | CCSc1c([N+](=O)[O-])cc(C(F)(F)F)cc1[N+](=O)[O-] | 98 |  |  | 
4 | Cc1cc(Sc2c(C(F)(F)F)cc(C(F)(F)F)cc2C(F)(F)F)c(Cl)cc1Cl | 100 |  |  | 
5 | O=[N+]([O-])c1cc(C(F)(F)F)cc([N+](=O)[O-])c1Oc1ccc(Cl)cc1Cl | 3.4 |  |  | 
6 | O=[N+]([O-])c1cc(C(F)(F)F)cc([N+](=O)[O-])c1Sc1ccc(O)cc1 | 3.3 |  |  | 
7 | Cc1cc(Sc2c([N+](=O)[O-])cc(C#N)cc2[N+](=O)[O-])c(Cl)cc1Cl | 1 | 5.8 | 11 | Activity [4]: Toxic; Activity (Leishmania donovani [5]): Active; Activity (Leishmania donovani [6]): Active; Activity (Leishmania donovani [7]): 90%
8 | O=[N+]([O-])c1cc(C(F)(F)F)cc([N+](=O)[O-])c1Sc1ccccc1 | 0.96 | 2.6 | 6 | Activity [2]: Toxic
9 | O=[N+]([O-])c1cc(C(F)(F)F)cc([N+](=O)[O-])c1Sc1ccc(Cl)cc1Cl | 0.4 | 2.6 | 4.3 | Activity [8]: Toxic
10 | COc1cc([C@@H]2c3cc4c(cc3[C@H](O)[C@H]3COC(=O)[C@H]23)OCO4)cc(OC)c1OC [PODOFILOX] |  |  | 0.023 | 
11 | O=[N+]([O-])c1cc(C(F)(F)F)cc([N+](=O)[O-])c1Nc1ccc(Cl)cc1Cl | 25 |  |  | 
12 | Cc1cc(Sc2ncc(C(F)(F)F)cc2[N+](=O)[O-])c(Cl)cc1Cl | 59 |  |  | 
13 | Cc1cc(Sc2c([N+](=O)[O-])cc(C(F)(F)F)cc2[N+](=O)[O-])c(Cl)cc1Cl | 0.56 | 3.4 | 9.7 | Activity [4]: Toxic; Activity (Leishmania donovani [9]): inactive; Activity (Leishmania donovani [10]): inactive; Activity (Leishmania donovani [6]): Active; Activity (Leishmania donovani [3]): Dose-dependent effect; Activity (Leishmania donovani [11]): -2%; logP [12]: 6.85
14 | O=C(O)c1ccccc1Sc1c([N+](=O)[O-])cc(C(F)(F)F)cc1[N+](=O)[O-] | 7.3 |  |  | 
15 | Cc1cc(Sc2ccc(C(F)(F)F)cc2[N+](=O)[O-])c(Cl)cc1Cl | 98 |  |  | 
16 | Cc1cc(Sc2c([N+](=O)[O-])cc([N+](=O)[O-])cc2C(F)(F)F)c(Cl)cc1Cl | 0.62 | 1.8 | 5.2 | Activity [2]: Toxic
17 | Cc1cc([N+](=O)[O-])c(Sc2cc(C)c(Cl)cc2Cl)c([N+](=O)[O-])c1 | > 200 |  |  | Activity (Leishmania donovani [9]): inactive; Activity (Leishmania donovani [10]): inactive; Activity (Leishmania donovani [5]): inactive; Activity (Leishmania donovani [3]): < 20%
18 | COc1ccc(Sc2c([N+](=O)[O-])cc(C#N)cc2[N+](=O)[O-])cc1 |  |  |  | Activity (Leishmania donovani [13]): 28%
19 | O=[N+]([O-])c1cc(C(F)(F)F)cc([N+](=O)[O-])c1SC1CCCCC1 | 35 |  |  | 
20 | CCCCCCCCCCCCCCCCOP(=O)([O-])OCC[N+](C)(C)C [MILTEFOSINE] |  |  |  | Activity (Leishmania donovani [14]): 41%
21 | COc1ccc(Sc2c([N+](=O)[O-])cc(C(F)(F)F)cc2[N+](=O)[O-])cc1 | 1.9 | 5.1 | 12 | 
22 | Cc1cc(Sc2ccc([N+](=O)[O-])cc2)c(Cl)cc1Cl | 88 |  |  | 
